As a reminder, the MIC is the smallest concentration in the dilution series that meets the test's criterion for growth inhibition. Read a high MIC as a less susceptible organism. A word on the IC50: it is the concentration that gives 50% inhibition. A high value points to weaker potency in that assay.

For experiment [1], the system named is Candida albicans. The experiment is described as follows: Antifungal activity against Candida albicans after 48 hrs by agar disk diffusion assay. The experiment is classed as functional. A digest of the protocol: (§1)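 Fungal isolates (PSG Hospital, Coimbatore) grown on Sabouraud dextrose agar; agar well diffusion with compounds in DMSO at 0 (control), 25, 50, 75, 100. DMSO negative control, fluconazole ([…]) positive control. Plates held 28 ± 2 °C for 48 h; zone of inhibition diameter recorded in mm.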
In general terms: In agar diffusion tests the substance spreads into inoculated agar from a disc or well.

In experiment [2] the test system is Candida albicans. The experiment is described as follows: Antifungal activity against Candida albicans AT 30 ug/ml after 48 hrs by agar disk diffusion assay. It is filed as functional. The settings on record: read-out: DIZ. An outline of the steps:
(§2)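 Agar well diffusion on Sabouraud dextrose agar; fungal strains obtained from a hospital. Compounds dissolved in DMSO, with DMSO as negative control and fluconazole ([…]) as positive control. Plates incubated at 28 ± 2 °C for 48 h. Activity taken as the diameter of the inhibition zone, in mm.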

Experiment [3] has as its system Aspergillus niger. The experiment is described as follows: Antifungal activity against Aspergillus niger at 30 ug/ml after 48 hrs by agar disk diffusion assay. It is filed as functional. The settings on record: read-out: DIZ. A digest of the protocol: as §2
Experiment [4] relates to Aspergillus niger. Kind of experiment: Antifungal activity against Aspergillus niger after 48 hrs by agar disk diffusion assay. The experiment is classed as functional. An outline of the steps: as §1
The test system of experiment [5] is Enterococcus faecalis. Kind of experiment: Antibacterial activity against Enterococcus faecalis after 24 hrs by agar disk diffusion assay. The experiment is classed as functional. A digest of the protocol:
(§3)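 Agar well diffusion on nutrient agar against Gram-positive clinical isolates (PSG Hospital, Coimbatore). Compounds in DMSO tested at 0 (control), 25, 50, 75, 100; DMSO as solvent and negative control; ciprofloxacin ([…]) as positive control. Plates incubated 37 ± 2 °C, 24 h; zone of inhibition diameter read in mm.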

Experiment [6] concerns Escherichia coli. The experiment is described as follows: Antibacterial activity against Escherichia coli after 24 hrs by agar disk diffusion assay. The experiment is classed as functional. A digest of the protocol:
(§4)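 Gram-negative clinical isolates (PSG Hospital, Coimbatore) tested by agar well diffusion on nutrient agar. Compounds dissolved in DMSO at 0 (control), 25, 50, 75, 100; DMSO was the negative control and ciprofloxacin ([…]) the positive control. Incubation 37 ± 2 °C for 24 h, then inhibition zone diameter measured in mm.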

Experiment [7] concerns Klebsiella pneumoniae. Kind of experiment: Antibacterial activity against Klebsiella pneumoniae after 24 hrs by agar disk diffusion assay. It is filed as functional. A digest of the protocol:
as §4

Experiment [8] is described as follows: Cytotoxicity against human SK-MEL-12 cells up to 50 ug/ml after 48 hrs by SRB assay. It is filed as functional, cell-based. A digest of the protocol: (§5)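 Cells in RPMI-1640 with 10% heat-inactivated FBS, 1 mM NaHCO3, 2 mM L-glutamine, 37 °C, 5% CO2; seeded (B16F10 5 × 10⁴ cells/mL, others 1 × 10⁵ cells/mL), 24 h, then compounds in DMSO at 1.56–50 for 48 h, triplicate wells. TCA fixation, SRB staining 30 min, tris extraction, OD 520 nm; IC50 by linear regression, mean ± SD of three independent experiments; cisplatin positive control.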
A general note: Sulforhodamine B stains cellular protein and so reports cell mass.

The next experiment deals with SK-OV-3. The experiment is described as follows: Cytotoxicity against human SKOV3 cells up to 50 ug/ml after 48 hrs by SRB assay. The experiment is classed as functional, cell-based. A digest of the protocol:
as §5

The test system of experiment [9] is Escherichia coli. Kind of experiment: Antibacterial activity against Escherichia coli at 50 ug/ml after 24 hrs by agar disk diffusion assay. The experiment is classed as functional. The settings on record: read-out: DIZ. An outline of the steps:
as §4

A further experiment has as its system HCT-15. Kind of experiment: Cytotoxicity against human HCT15 cells after 48 hrs by SRB assay. The settings on record: HCT-15, 48 h. It is filed as functional, cell-based. A digest of the protocol: as §5
The next experiment deals with A549. Kind of experiment: Cytotoxicity against human A549 cells up to 50 ug/ml after 48 hrs by SRB assay. The experiment is classed as functional, cell-based. A digest of the protocol: as §5
Experiment [10] has as its system Klebsiella pneumoniae. The experiment is described as follows: Antibacterial activity against Klebsiella pneumoniae at 50 ug/ml after 24 hrs by agar disk diffusion assay. It is filed as functional. The settings on record: read-out: DIZ. An outline of the steps: as §4
A further experiment has as its system B16-F10. Kind of experiment: Cytotoxicity against mouse B16F10 cells after 48 hrs by SRB assay. The settings on record: B16-F10, 48 h. The experiment is classed as functional, cell-based. An outline of the steps: as §5
Experiment [11] concerns Staphylococcus aureus. Kind of experiment: Antibacterial activity against Staphylococcus aureus at 50 ug/ml after 24 hrs by agar disk diffusion assay. The experiment is classed as functional. Particulars: read-out: DIZ. A digest of the protocol:
as §3

For experiment [12], the system named is Aspergillus niger. Kind of experiment: Antifungal activity against Aspergillus niger at 50 ug/ml after 48 hrs by agar disk diffusion assay. It is filed as functional. The settings on record: read-out: DIZ. A digest of the protocol: as §1
Experiment [13] relates to Radical scavenging activity. Kind of experiment: Antioxidant activity assessed as DPPH radical scavenging activity upto 600 mg/ml after 30 mins by micro plate reader. The experiment is classed as functional. An outline of the steps:
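DPPH assay: various compound concentrations brought to volume with ethanol, mixed with 0.1 mM ethanolic DPPH alongside vitamin C standard; shaken 30 min at 24 °C, absorbance read at 517 nm; concentration giving 50% decrease determined.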
In general terms: DPPH is a stable violet radical that fades when it is reduced.

Experiment [14] relates to Enterococcus faecalis. The experiment is described as follows: Antibacterial activity against Enterococcus faecalis at 50 ug/ml after 24 hrs by agar disk diffusion assay. The experiment is classed as functional. The settings on record: read-out: DIZ. A digest of the protocol: as §3
For experiment [15], the system named is Candida albicans. The experiment is described as follows: Antifungal activity against Candida albicans at 50 ug/ml after 48 hrs by agar disk diffusion assay. It is filed as functional. Particulars: read-out: DIZ. A digest of the protocol: as §1
Experiment [16] relates to Staphylococcus aureus. Kind of experiment: Antibacterial activity against Staphylococcus aureus after 24 hrs by agar disk diffusion assay. The experiment is classed as functional. A digest of the protocol:
as §3

The subject of experiment [17] is Klebsiella pneumoniae. The experiment is described as follows: Antibacterial activity against Klebsiella pneumoniae at 30 ug/ml after 24 hrs by agar disk diffusion assay. Particulars: read-out: DIZ.
The subject of experiment [18] is Staphylococcus aureus. Kind of experiment: Antibacterial activity against Staphylococcus aureus at 30 ug/ml after 24 hrs by agar disk diffusion assay. The settings on record: read-out: DIZ.
Experiment [19] has as its system Enterococcus faecalis. Kind of experiment: Antibacterial activity against Enterococcus faecalis at 30 ug/ml after 24 hrs by agar disk diffusion assay. The settings on record: read-out: DIZ.
Experiment [20] deals with Escherichia coli. Kind of experiment: Antibacterial activity against Escherichia coli at 30 ug/ml after 24 hrs by agar disk diffusion assay. The settings on record: read-out: DIZ.

In brackets after ≈: the same amount, converted by molar mass. Activity calls are given as the source filed them.

As for `OC(Cn1cncn1)(Cn1cncn1)c1ccc(F)cc1F` [FLUCONAZOLE], the MIC against Candida albicans [1] and against Aspergillus niger [4] was 12.5 µg/mL (≈ 40.8 µM) each time. Further, the zone of inhibition at 30 µg/mL in the experiment with Candida albicans [2] was found to be 22 mm; with Aspergillus niger [3], 19 mm.
For `Cc1ccc2[nH]c3c(c2c1)CCc1c-3nc(N)c(C#N)c1-c1ccc(N(C)C)cc1`, the MIC against Enterococcus faecalis [5] was 50 µg/mL (≈ 127 µM); against Escherichia coli [6], 50 µg/mL (≈ 127 µM); against Candida albicans [1], > 100 µg/mL; in the experiment on Klebsiella pneumoniae [7], 50 µg/mL (≈ 127 µM); in the experiment with Aspergillus niger [4], > 100 µg/mL; against Staphylococcus aureus [16], 50 µg/mL (≈ 127 µM). Further, the IC50 entry in experiment [8] is “Not Active”; in the experiment on SK-OV-3, “Not Active”; in the experiment on HCT-15, 43.5 µg/mL (≈ 111 µM); in the experiment on A549, “Not Active”; in the experiment on B16-F10, 34.6 µg/mL (≈ 87.9 µM). Besides, the zone of inhibition at 50 µg/mL stood at 17 mm with Escherichia coli [9]; 18 mm in the experiment on Klebsiella pneumoniae [10]; 17 mm with Staphylococcus aureus [11]; 5 mm in the experiment with Aspergillus niger [12]; 19 mm in the experiment with Enterococcus faecalis [14]; 9 mm in the experiment with Candida albicans [15]. Moreover, in [13], the outcome was inactive.
For the compound `O=C(O)c1cn(C2CC2)c2cc(N3CCNCC3)c(F)cc2c1=O` [CIPROFLOXACIN], the MIC in the experiment on Enterococcus faecalis [5], against Escherichia coli [6], in the experiment with Klebsiella pneumoniae [7] and in the experiment with Staphylococcus aureus [16] was 12.5 µg/mL (≈ 37.7 µM) throughout. Also, the zone of inhibition at 30 µg/mL with Klebsiella pneumoniae [17] was found to be 30 mm; in the experiment with Staphylococcus aureus [18] it was 28 mm; in the experiment with Enterococcus faecalis [19], 29 mm; in the experiment with Escherichia coli [20] it was 27 mm.
